AP complement: orthogonal test for alternative complement pathway inhibitors; 62,000 tested, 0.08% active; Human serum alternative complement pathway, LPS-coated ELISA, C3 deposition; tested in compound mixtures; AID 1235; inhibition, % at 5 µM;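 active means inhibition above 30% in each of the two pooled mixtures holding the compound, so the lower value exceeds 30%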
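Medium: diluted human serum in Mg2+-EGTA GVB++. Assay system: human serum complement alternative pathway, C3 deposition onto LPS. Also added: Plate-bound LPS. Technique: Anti-C3 ELISA, OD 450 nm. Measure: percent inhibition. Incubation: 1 h at 37 °C. Dosing: 5 µM each compound, pools of ten, 50 µM per pool.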
M1 antag: M1 muscarinic receptor (rat) antagonism. B-score at 10 µM. CHO-M1 cells, Fluo-4 calcium, ACh EC80 antagonist mode; hits give low values. P08482. 64,000 tested, 3.4% active. AID 628;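 active means calcium fluorescence response, raw or row-and-column corrected B-score, differing from the plate sample mean either way at a set confidence level, mostly lower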
M1 agonist: agonists of M1 muscarinic receptor; CHO-M1 cells, Fluo-4 calcium fluorescence, agonist mode; hits give high values; B-score at 10 µM; 64,000 tested, 3% active;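 active means fluorescence rise, raw or as B-score row- and column-corrected plate score, outside the 99.7% band of its plate's samples, either direction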
D1 mod: allosteric modulators of human D1 dopamine receptor; 58,000 tested, 5.9% active; HEK293 D1, CRE-luciferase, dopamine EC30 potentiation; actives deviate in either direction; P21728; B-score at 10 µM;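 active means luminescence count or its row- and column-corrected plate score outside the 99.7% band of the plate's sample wells, on either side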
Target sequence (P21728 whole entry, looked up): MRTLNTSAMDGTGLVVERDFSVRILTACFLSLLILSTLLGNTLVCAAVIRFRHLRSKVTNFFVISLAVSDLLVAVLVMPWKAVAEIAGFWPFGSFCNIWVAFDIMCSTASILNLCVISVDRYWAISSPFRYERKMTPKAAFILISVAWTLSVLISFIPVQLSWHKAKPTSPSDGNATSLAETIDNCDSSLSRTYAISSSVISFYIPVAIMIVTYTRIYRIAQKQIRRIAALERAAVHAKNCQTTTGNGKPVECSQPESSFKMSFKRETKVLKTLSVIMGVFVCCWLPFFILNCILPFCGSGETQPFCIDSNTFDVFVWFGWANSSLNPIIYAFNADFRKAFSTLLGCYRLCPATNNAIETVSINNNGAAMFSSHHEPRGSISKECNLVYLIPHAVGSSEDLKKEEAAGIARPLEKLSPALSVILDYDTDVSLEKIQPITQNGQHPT
mHtt clearance: compounds clearing mutant huntingtin protein | HeLa Exon1htt(103Q)mCFP, aggregate imaging; zero = plate's median compound well | inhibition, % at 1.5 µM | 47,000 tested, 0.42% active | AID 853;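 active means inhibition of aggregate fluorescence above about 70%, also judged a hit by eye on the cell image, limit read from the data, passing the limit was not always enough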;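 further: cells exposed to compound for three days before fixation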
M1 antag conf: confirmation of rat M1 muscarinic receptor antagonists; shares compounds with M1 antag; CHO-M1 cells, Fluo-4 calcium, ACh EC80 antagonism; hits give low values; calcium response (max-min fluorescence) at 10 µM; 1,700 tested, 43% active; AID 677;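 active means calcium response below the same-plate mean of wells given acetylcholine alone at its 80%-effect dose, minus 3 SD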
mGluR4 antag: selectivity test for M1 antagonists: human mGluR4 receptor; 1,700 tested, 0.9% active; CHO-mGluR4 calcium flux, Fluo-4 fluorescence, glutamate EC80; hits give low values; shares compounds with M1 antag; fluorescence response (max-min) at 10 µM;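 active means fluorescence response below the plate's average for near-maximal glutamate wells, less 3 SD of those wells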;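 further: raw unnormalized fluorescence span taken in the window right after glutamate addition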
A number is an active result; . = inactive; / = no result given. Sampled rows, rich in hits. Any-hit rate of the full collection: about 9%.

SMILES	AP complement	M1 antag	M1 agonist	D1 mod	mHtt clearance	M1 antag conf	mGluR4 antag
CSCC[C@H](NC(=O)c1nn(C)c(=O)c2ccccc12)c1nc2ccccc2[nH]1	/	/	/	/	.	/	/
CNC(=O)c1csc(-c2ccc(C)cc2)n1	/	/	/	/	.	/	/
CCn1c(=O)cc(SCC(=O)NCCN2CCN(Cc3ccccc3)CC2)c2ccccc21	.	-3.5	.	.	.	.	.
CC(=O)N1CCc2cc(S(=O)(=O)CCC(=O)O)ccc21	.	.	.	/	.	/	/
CC(=O)NCCn1c(SCC#N)nc2ccccc2c1=O	.	.	.	.	.	/	/
O=C(CN1CCCC1)Nc1ccc(NC(=O)Nc2ccccc2Cl)cc1	.	-1.7	.	.	.	.	.
Cc1ccc(S(=O)(=O)/N=C(\CN2CCCCC2)N2CCOCC2)cc1	.	-2.6	.	.	.	.	.
CC(C)OC(=O)CSc1nnc(-c2cccnc2)n1N	.	.	.	.	.	/	/
COc1ccc(-c2nc3n(n2)C(c2ccccc2Cl)C(C(N)=O)=C(C)N3)cc1 (centres undefined)	.	-3	.	.	/	.	.
CN(C(=O)CSc1nc(-c2ccc(F)cc2)cs1)C1CCS(=O)(=O)C1 (centres undefined)	.	-3.1	.	.	/	.	.
Cc1nnc(SCC(=O)Nc2nccs2)[nH]c1=O	.	-14	.	.	/	.	.
Cc1ccccc1NCC(=O)N/N=C/C(Br)=C/c1ccccc1	/	/	/	/	.	/	/
Cn1c(=O)cc(SCC(=O)N2CCN(C3CCCCC3)CC2)c2ccccc21	.	-2.8	.	.	/	249	.
Cc1nc2c3ccccc3[nH]c(=O)n2n1	.	.	.	.	.	/	/
c1ccc(N2CCN(c3cnccn3)CC2)nc1	.	.	.	/	.	/	/
Cn1c(=O)c2c(nc(Sc3ncccn3)n2Cc2ccc(Cl)cc2)n(C)c1=O	.	.	.	.	.	/	/
Cn1c(C(=O)NCCN2CCCCCC2)cc2c(=O)n(C)c3ccccc3c21	.	-3.7	.	.	.	430	.
COc1ccc(CCNC(=O)c2ccncc2)cc1OC	.	.	.	.	.	/	/
O=C(c1ccccc1[N+](=O)[O-])N1CCC(Cc2ccccc2)CC1	/	/	/	/	.	/	/
COc1ccc(-n2c(COc3ccccc3)nnc2SCc2ccc(C#N)cc2)cc1	.	-3.3	.	.	.	.	.
COc1ccc(-c2nc(N)nc(C)c2Oc2ccccc2Br)c(O)c1	.	.	.	.	/	/	/
O=c1cc(CN2CCN(c3ccccc3)CC2)c2c(ccc3ccccc32)o1	.	.	.	.	/	/	/
Cc1cc(NC(=O)CSc2nnc(C)c(=O)[nH]2)no1	.	-2.3	.	.	/	.	.
O=C(NCc1ccc2c(c1)OCO2)c1cc2ccccc2oc1=O	/	/	/	/	.	/	/
CC(=O)OCCNC(=O)c1cc2ccccc2oc1=O	.	.	.	.	.	/	/
SMILES	AP complement	M1 antag	M1 agonist	D1 mod	mHtt clearance	M1 antag conf	mGluR4 antag
C=CCn1cc(C(=O)NCCCOC)c(=O)c2cc(S(=O)(=O)N(CC)CC)ccc21	.	.	.	.	/	/	/
N#CC1=C(N)Oc2c(oc(CO)cc2=O)C12C(=O)Nc1ccc(Cl)cc12 (centres undefined)	.	.	.	.	/	/	/
CN(C)C(CNC(=O)c1cccc(S(=O)(=O)N2CC3(C)CC2CC(C)(C)C3)c1)c1ccco1 (centres undefined)	.	-3.3	.	.	/	517	.
C=CCn1c(SCC(=O)OC)nc2sc3c(c2c1=O)CCN(C)C3	/	-5.3	.	/	.	198	.
Cc1ccc(-c2nc(CSCC(=O)NCCN3CCN(Cc4ccccc4)CC3)c(C)o2)cc1	/	-5.3	.	.	.	423	.
CCSc1nc2c(c(=O)n(C)c(=O)n2C)n1Cc1ccc(Cl)cc1	.	-3.7	.	.	.	.	.
c1coc(C2Nc3cccc4cccc(c34)N2)c1	.	-2.2	.	.	.	.	.

Screening results as filed in PubChem.
